Source: PubChem (Broad Institute)
FN deposit inh – fibronectin deposition inhibition. inhibition, % at 12.6 µM. actives 0.086% (n = 350,000). AH1F fibroblasts, Alexa488-fibronectin deposition fluorescence, overnight;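 active means mean inhibition across replicates of 30% or more, regardless of how many single replicates reach that level; inconclusive means mean under 30% yet at least half of replicates reach 30%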;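 further: positive control wells lacked labelled fibronectin entirely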
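Material: AH1F fibroblast monolayer depositing Alexa488-labelled fibronectin into matrix / Amount: 10000 AH1F cells per well / Signal: fluorescence 485/525 nm / Medium: DMEM, 2% serum / Compound: single dose, pinned / Incubation: 1 h cell adhesion before compound, then overnight fibronectin incubation / Reagent: Alexa488-FN, 24 nM final / Read-out: inhibition of fibronectin deposition signal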
PAX8 inh HTS – inhibitors of PAX8 transcriptional activity in RMG-I cells; RMG-I TPO-luciferase reporter, SteadyGlo, 24 h; actives 1.2% (n = 360,000); AID 652154; inhibition, % at 12.6 µM;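 active means mean replicate inhibition at least 60% with every replicate also reaching 60%; inconclusive means only one of the two criteria is met; inactive means mean below 60% and not all replicates reaching 60%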;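 further: luciferase light reporting Pax8 driven TPO promoter activity; plate controls were median of neutral control wells for no effect and mitoxantrone controls for full effect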
EWS-Fli block – inhibitors of EWS/Fli oncoprotein transcriptional activity. inhibition, % at 12.6 µM. A673 NR0B1-luciferase reporter, viability-normalised. actives 0.67% (n = 350,000). AID 651661;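 active means mean inhibition of at least 50% after viability correction, with every replicate also passing that limit; inconclusive means mean reaches 50% but only one of two replicates passes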;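 further: firefly luciferase signal divided by Alamar Blue viability fluorescence both relative to DMSO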
FGF22 binding – binders of recombinant human FGF22 by thermal shift; activity (Tm shift, normalised), % at 9.99 µM; Q9HCT0; SYPRO orange fluorescence; percent of sucrose octasulfate shift, DMSO zero; actives 1.5% (n = 340,000);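 active means mean Tm shift, scaled 0 neutral to 100 positive control, at about 1.3% or above, every replicate too, limit read from the data; inconclusive means no clear call, values can overlap the other calls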
Target sequence (Q9HCT0 whole entry, looked up): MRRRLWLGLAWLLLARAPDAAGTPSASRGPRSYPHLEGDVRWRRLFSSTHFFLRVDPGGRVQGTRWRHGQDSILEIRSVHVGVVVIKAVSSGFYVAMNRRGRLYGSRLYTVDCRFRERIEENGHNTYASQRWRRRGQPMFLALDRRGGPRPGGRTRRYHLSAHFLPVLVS
PGC1a acetyl inh – PGC1a acetylation modulation, inhibitor mode. U2OS PGC1a acetylation, AlphaScreen anti-acetyl-lysine; with virally co-expressed GCN5 acetyltransferase. inhibition, % at 15.6 µM. actives 0.17% (n = 350,000);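 active means every replicate shows inhibition of at least 40%; inconclusive means mean inhibition at least 40% but some replicate below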;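 further: 0% = neutral control wells and 100% = positive control wells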
Env fusion inh – HIV envelope-mediated fusion inhibition | inhibition, % at 12.3 µM | HeLa-JRFL Env/CEM21 cell fusion, luciferase | actives 1.1% (n = 360,000);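 active means mean replicate inhibition score of at least 50 and every replicate individually at or above 50; inconclusive means only one of the two criteria met; inactive means mean below 50 and not all replicates reaching 50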;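 further: 0% = plate neutral controls and 100% = maraviroc near 300 nM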
Active calls of the source: *; ? = inconclusive; / = not tested or not shown; [ ] = remark or other dose. Only some compounds are listed: those with a hit (about 3.1% of all), similar ones and a draw of the others.

SMILES	FN deposit inh	PAX8 inh HTS	EWS-Fli block	FGF22 binding	PGC1a acetyl inh	Env fusion inh
CCOC(=O)c1ccc(N=Nc2c(C)[nH]n(-c3ccccc3)c2=O)cc1	-0.9	12.1	21.3	-0.1	-2.9	-7.4
O=C(NCc1ccccc1)C(c1ccccc1)N(Cc1ccccc1)C(=O)Cc1ccccc1 (stereo unspecified)	/	78.7*	71.3*	-0.1	/	-2.5[16.7 µM]
COc1cc2c(c(OC)c1OC)-c1ccc(NCc3ccccc3)c(=O)cc1C(NC(C)=O)CC2 (stereo unspecified)	-36.5	84.3*	36.2	-0.2	/	8.3
COc1ccc(-c2cc(C(=O)N(C)Cc3nc4ccccc4c(=O)[nH]3)c3ccccc3n2)cc1OC	-12.6	44.7	2.1	44.4*	2.3	/
O=C(c1ccco1)N(CCO)Cc1cc2cc3c(cc2[nH]c1=O)OCO3	2.1	0.3	-3.2	43.2*	4.9	5.3
C[C@@H]1CN([C@H](C)CO)C(=O)Cc2cc(NC(=O)NC3CCCCC3)ccc2O[C@@H]1CN(C)CC1CCCCC1	-0.4	?	-5.8	-0.1	-8.5	10.7[16.7 µM]
CCN1CCN(Cc2ccc(NC(=O)c3ccc(C)c(NC(=O)c4nccnc4N)c3)cc2C(F)(F)F)CC1	6.4	5.1	20.0	-0.4	/	37.4
Cc1cccc(OCC(=O)Nc2ccc(C(=O)NCC(C)C)cc2)c1	-5.5	-4.1	-9.2	44.1*	-8.8	7.7
C[C@@H]1CN([C@H](C)CO)C(=O)Cc2cc(NC(=O)Nc3ccc(C(F)(F)F)cc3)ccc2O[C@H]1CN(C)Cc1ccc(Cl)c(Cl)c1	-1.1	-10.0	-8.8	0.1	1.7	37.2[16.7 µM]
COc1ccc(NC(=O)N(C)C[C@@H]2Oc3c(NC(=O)Nc4ccc(C(F)(F)F)cc4)cccc3C(=O)N([C@@H](C)CO)C[C@H]2C)cc1	/	/	-7.6	/	/	?
O=C(Cc1c(Cl)cccc1Cl)Nc1ccncc1	/	-35.2	/	0.3	/	23.9
COc1ccc(NC(=O)N[C@H]2CC[C@@H](CCn3cc(-c4ccc(F)cc4)nn3)O[C@H]2CO)cc1	2.7	15.7	4.4	-0.2	5.4	-9.0[16.7 µM]
COc1ccc(C2=Nn3c(nnc3-c3ccccc3OC)SC2)cc1OC1CCOC1 (stereo unspecified)	-18.4	68.3*	36.0	0.0	/	-242.1
Cc1cccc(Nc2nc(N)c([N+](=O)[O-])c(N3CC(C)CC(C)C3)n2)c1 (stereo unspecified)	-3.4	71.4*	27.7	0.1	/	/
COc1ccc2c3c(n(C)c2c1)[C@H](CO)NCC31CCN(Cc2cc(-c3ccccc3)on2)CC1	-6.0	82.4*	-6.5	/	68.9*	/
Cc1ccc(-c2ccc3c(c2)O[C@H](CN(C)Cc2ccncc2)[C@@H](C)CN([C@@H](C)CO)S3(=O)=O)cc1	5.8	/	71.6*	-0.1	-13.3	91.0*[16.7 µM]
CCOC(=O)C(=Cc1ccc(OCc2ccc([N+](=O)[O-])cc2)c(OC)c1)C(=O)OCC	/	/	/	/	57.1*	/
Cc1ccc(S(=O)(=O)N(Cc2ccc(Cl)cc2)c2ccccc2C(=O)NCc2ccco2)cc1	-9.2	/	/	/	/	68.8*
Cc1cc(CSc2ccccc2)ccc1NC(=O)c1ccc(C)c([N+](=O)[O-])c1	1.2	10.8	16.7	43.4*	3.7	-55.8
COc1cc(CO)cc(I)c1O[C@H]1C=C(C(=O)NCCO)C[C@@H](N(CC2CCCCC2)C(=O)c2ccc(C(F)(F)F)cc2)[C@@H]1O	/	4.0	2.8	0.2	-4.5	-13.6[16.7 µM]
CC(=O)c1c(C)[nH]c(C(=O)OCCCCN2C(=O)c3ccccc3C2=O)c1C	1.3	25.5	/	/	/	97.8*
Cc1cccc(OCC(=O)Nc2cccc(C(=O)NCC(C)C)c2)c1	-8.0	8.6	/	/	-5.1	1.6
O=C(C[C@H]1CC[C@H]2[C@@H](COC[C@@H](O)CN2C(=O)c2ccccc2)O1)NCc1ccc(-c2ccccc2)cc1	-1.9	9.4	-7.2	-0.2	2.6	-1.5[16.7 µM]
Cc1oc(-c2ccc(Cl)cc2)nc1CN1CCCC(C(=O)NCc2cccnc2)C1 (stereo unspecified)	/	25.4	/	/	/	86.7*
CCOC(=O)C1(N(CC)CC)Sc2cc(C)ccc2NC1=O (stereo unspecified)	10.4	33.9	/	/	-83.9	9.2
SMILES	FN deposit inh	PAX8 inh HTS	EWS-Fli block	FGF22 binding	PGC1a acetyl inh	Env fusion inh
CCC(=O)N1CC(=O)N2[C@H](CO)[C@H](c3ccc(-c4ccccc4C)cc3)[C@@H]2C1	/	-9.2	-5.4	0.1	-11.9	/
C[C@@H]1CCCCO[C@H](CN(C)C(=O)c2ccccc2)[C@@H](C)CN([C@H](C)CO)C(=O)c2cc(NC(=O)Nc3ccccc3)ccc2O1	-0.9	0.5	4.8	0.1	-9.6	-3.6[16.7 µM]
O=c1[nH]c(-c2ccccn2)nc2sc(-c3ccccc3)cc12	28.6	89.2*	12.1	0.0	/	-387.6
C[C@H](CO)N1C[C@H](C)[C@@H](CN(C)CC2CC2)Oc2c(NC(=O)c3ccc(-c4nccs4)cc3)cccc2C1=O	0.8	/	6.3	0.0	1.2	20.0[16.7 µM]
CCOC(=O)c1c(C)[n+]([O-])c2ccc3c(non3O)c12	-3.8	20.8	16.8	44.2*	/	9.9
C[C@@]12C(=O)N(CCc3c[nH]c4ccccc34)CC(=O)N1[C@H]1c3ccccc3OC[C@@H]1[C@@H]2c1ccccc1	-0.3	-2.2	20.7	-0.1	/	82.3*
COc1ccccc1CC1(C)C(=O)Nc2ccc(S(=O)(=O)NC3CCCCC3)cc21 (stereo unspecified)	5.2	-8.6	-7.7	-0.5	/	56.0*
CO/N=C/C(C#N)c1ncc(C(F)(F)F)cc1Cl (stereo unspecified)	/	/	4.9	0.1	-15.9	/
O=C(Cc1ccccn1)NCC[C@@H]1CC[C@@H](NC(=O)Nc2ccc(C(F)(F)F)cc2)[C@H](CO)O1	7.3	15.1	-10.6	-0.1	-2.5	-0.5[16.7 µM]
C=C(C(=O)c1ccccc1)C(NC(C)(C)C)c1ccccc1 (stereo unspecified)	18.9	81.0*	42.9	-0.2	/	-6.9
CCOCC(=O)NC1CCc2cc(OC(=O)COCC)c(OC)c(OC)c2-c2ccc(SC)c(=O)cc21 (stereo unspecified)	/	91.4*	53.0*	-0.3	2.1	-301.8
C[C@@H]1CN([C@@H](C)CO)C(=O)c2cc(-c3ccccc3)cnc2O[C@H]1CN(C)C(=O)Cc1ccccn1	-17.2	/	-25.4	-0.1	14.4	18.4[16.7 µM]
